# Screening data as filed in PubChem BioAssay.
# ERAP1 inh: inhibitors of human ERAP1 aminopeptidase; recombinant ERAP1, Leu-AMC fluorescence, 60 min; inhibition, % at 10.7 µM; 340,000 tested, 0.15% active; AID 652197;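 active means mean replicate inhibition of at least 30%, or all replicates individually reaching that 30% level; inactive means mean below 30% and not every replicate reaching it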;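 further: 0% = neutral control wells and 100% = L-leucinethiol positive control wells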
# Target sequence (Q9NZ08 whole entry, looked up): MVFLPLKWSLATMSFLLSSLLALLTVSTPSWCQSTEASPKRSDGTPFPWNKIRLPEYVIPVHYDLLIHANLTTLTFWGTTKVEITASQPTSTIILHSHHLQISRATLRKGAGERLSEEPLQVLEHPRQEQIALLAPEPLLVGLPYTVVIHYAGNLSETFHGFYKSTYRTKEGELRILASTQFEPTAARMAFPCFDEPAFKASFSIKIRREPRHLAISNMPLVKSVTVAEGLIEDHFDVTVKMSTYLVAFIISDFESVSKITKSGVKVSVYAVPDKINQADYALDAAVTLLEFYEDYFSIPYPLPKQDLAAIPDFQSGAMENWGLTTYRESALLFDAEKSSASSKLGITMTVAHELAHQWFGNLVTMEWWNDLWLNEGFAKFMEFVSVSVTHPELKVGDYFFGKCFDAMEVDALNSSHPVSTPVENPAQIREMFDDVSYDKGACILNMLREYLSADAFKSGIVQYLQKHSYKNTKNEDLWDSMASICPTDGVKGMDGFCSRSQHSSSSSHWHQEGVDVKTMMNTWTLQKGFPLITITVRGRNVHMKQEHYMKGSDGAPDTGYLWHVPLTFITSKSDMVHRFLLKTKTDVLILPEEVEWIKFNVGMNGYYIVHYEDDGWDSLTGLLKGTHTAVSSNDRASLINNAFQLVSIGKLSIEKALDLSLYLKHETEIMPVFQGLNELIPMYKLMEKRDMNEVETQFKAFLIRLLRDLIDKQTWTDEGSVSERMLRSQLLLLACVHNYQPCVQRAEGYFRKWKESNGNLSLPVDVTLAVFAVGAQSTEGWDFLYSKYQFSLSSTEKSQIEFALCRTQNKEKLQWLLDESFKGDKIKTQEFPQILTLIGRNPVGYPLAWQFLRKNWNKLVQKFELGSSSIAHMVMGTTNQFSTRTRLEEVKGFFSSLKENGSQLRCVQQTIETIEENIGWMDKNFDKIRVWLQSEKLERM
# E-selectin induc: induces E-selectin expression in human endothelial cells. activation, % at 7.58 µM. AID 686992. P16581. HUVEC E-selectin immunofluorescence imaging; normalized: neutral wells 0, TNF-alpha wells 100. 260,000 tested, 0.37% active;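 active means mean E-selectin-positive cell signal at least 10% of the positive control, reached in at least 60% of replicates, without over 20% cell loss; inconclusive means no rule given, readout overlaps actives, possibly toxicity-flagged; inactive means the rest, including those meeting only one limit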
#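 Test system: HUVEC | Signal: Immunofluorescence imaging | Read-out: Percent E-selectin-positive cells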
# DENV2 CPE: inhibitors of DENV2 cytopathic effect; CPE inhibition, % at 9.99 µM; DENV2-infected cells, cytopathic effect rescue, plate reader; AID 651640; 350,000 tested, 1.7% active; in the data active means CPE inhibition above about 20%, passing the limit was not always enough; inconclusive means no clear call, values can overlap the other calls; tested in BHK-21 cells;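 further: 0% = median of neutral control wells and 100% = median of positive control wells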
# CFTR F508del cor: correctors of CFTR F508del function in bronchial epithelial cells; CFBE cells, YFP halide quenching; stimulated with forskolin plus potentiator P3; % fluorescence drop versus neutral controls; activity (quench increase), % at 7.58 µM; AID 720511; 350,000 tested, 0.36% active;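 active means mean added fluorescence quench of at least 8% versus neutral control, with both replicates also reaching 8%; inconclusive means only one of the mean or replicate conditions met; inactive means mean below 8% and not both replicates reaching 8%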;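 further: cells transiently co-express mutant CFTR-F508del with the halide-sensitive YFP; corrector assay measuring rescue of mutant channel to the surface after 24 h compound exposure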
# FGF22 binding: binders of recombinant human FGF22 by thermal shift | activity (Tm shift, normalised), % at 9.99 µM | 340,000 tested, 1.5% active | SYPRO orange fluorescence; percent of sucrose octasulfate shift, DMSO zero;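 active means mean Tm shift, scaled 0 neutral to 100 positive control, at about 1.3% or above, every replicate too, limit read from the data; inconclusive means no clear call, values can overlap the other calls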
# * = called active by the depositor; ? = inconclusive; . = no result shown; ! = a repeat was not active. An excerpt weighted towards active compounds, which were near 3.7% of everything screened.
SMILES,ERAP1 inh,E-selectin induc,DENV2 CPE,CFTR F508del cor,FGF22 binding
COc1ccc(S(=O)(=O)Nc2ccccc2OC)cc1N=Nc1c(O)[nH]c(=S)[nH]c1=O,0.4,0.2,-3.4,2.1,0.0
O=S(=O)(Nc1cccc2[nH]ncc12)c1cccs1,-4.1,32.9*,9.4,-3.0,0.0
CCCNC(=O)N1CC2(CCN(Cc3cccnc3)CC2)c2c(n(C)c3cc(OC)ccc23)[C@@H]1CO,7.4,0.4,1.0,1.5,0.0
O=C(c1cccc(F)c1)N1CCCCN2[C@H](CO)[C@H](c3ccc(-c4ccncc4)cc3)[C@@H]2C1,-2.3,-0.3,21.8*,1.5,-0.4
OC(COC(c1ccccc1)c1ccccc1)CN1CCOCC1 (stereo unspecified),-4.4,71.6*,0.8,.,-0.1
C#Cc1cccc(C(=O)N(Cc2cccnc2)CC2CCCN(C3CCCCC3)C2)c1 (stereo unspecified),3.1,0.5,-6.9,0.3,42.9*
COc1ccc([C@@H]2CC=C(C(=O)O)[C@H](c3ccccc3F)N2S(=O)(=O)c2ccc(C)cc2)cc1OC,-0.4,-0.1,35.6*,-0.3,-0.1
Cc1nc2cc(NS(=O)(=O)c3cccc(F)c3)ccc2s1,-0.9,0.2,7.6,-1.5,44.1*
COc1ccccc1NC(=O)N1C[C@@H]2[C@H](c3ccccc31)[C@@H](CO)N2C(=O)C1CC1,-1.2,-0.1,3.4,6.8,-0.4
C[C@H](CO)N1C[C@H](C)[C@H](CN(C)S(=O)(=O)c2cn(C)cn2)OCCCC[C@H](C)Oc2ccc(NC(=O)CCCN(C)C)cc2C1=O,-0.8,-0.1,-12.8,-2.2,-0.6
C/C(=N\NC(=O)c1ccc(CSc2nncn2C)cc1)c1ccc(Cl)cc1,-0.9,1.0,3.9,2.6,-0.2
C[C@H]1CN([C@@H](C)CO)S(=O)(=O)c2ccc(C3=CCCC3)cc2O[C@@H]1CN(C)C(=O)Nc1ccc2c(c1)OCO2,-8.0,0.6,5.6,4.1,-0.6
COc1ccc(COC[C@]23N=C4Sc5ccc([N+](=O)[O-])cc5C(=O)N4[C@H](c4ccccc4O2)[C@H]3CO[Si](C)(C)C(C)(C)C)cc1,4.1,.,3.9,-2.0,0.3
CN1CCN(/N=C/c2cccc(Cl)c2Cl)CC1,4.9,.,2.1,1.3,44.0*
CN(C)c1ccc(CC(=O)N2CCCC(c3cc(C(=O)Nc4ccc(F)c(Cl)c4)no3)C2)cc1 (stereo unspecified),-3.0,0.2,33.0*,-0.1,-0.1
Cc1noc(C)c1NC(=O)Nc1ccc2c(c1)C(=O)N([C@@H](C)CO)C[C@@H](C)[C@H](CN(C)S(C)(=O)=O)O2,0.0,-8.2,14.7,0.7,0.1
C[C@H](CO)N1C[C@H](C)[C@H](CN(C)C(=O)Nc2ccccc2F)Oc2ncc(C#CCN(C)C)cc2C1=O,1.6,0.1,72.3*,-0.2,0.2
Clc1cc(Br)ccc1OCCOCCN1CCCC1,2.0,.,24.8*,3.2,-0.1
Cc1noc(C)c1S(=O)(=O)Nc1ccc2c(c1)C(=O)N([C@H](C)CO)C[C@H](C)[C@@H](CN(C)C(=O)CCCN(C)C)OCCCC[C@H](C)O2,.,-0.2,79.0*,-1.4,0.1
O=C(C[C@H]1C[C@H]2c3cc(NC(=O)NC4CCCC4)ccc3O[C@H]2[C@@H](CO)O1)NCc1ccccn1,-0.8,0.0,-7.1,0.4,-0.5
O=c1c2ccccc2nc2c3ccccc3c(NCCO)nn12,-3.5,0.9,73.1*,1.7,0.3
CC1C=NC(S(=O)(=O)N2CC[C@@H]3[C@H]2c2cc(-c4ccc(F)cc4)ccc2N(C)[C@H]3CO)=N1 (stereo partly specified),.,2.1,.,-3.1,.
CC(C)c1cn(CC[C@H]2CC[C@H](NC(=O)C3CCCC3)[C@@H](CO)O2)nn1,2.9,-0.2,18.2,-0.6,-0.4
CCC(C)(C)NC(=O)/C=C/c1ccccc1[N+](=O)[O-],3.3,3.8,-1.0,-1.8,-0.1
COc1ccc(-c2ccc([C@H]3[C@@H](CO)N4CCCCN(C(=O)c5ccc6c(c5)OCO6)C[C@@H]34)cc2)cc1,-1.9,-0.1,12.0,-4.8,-0.3
SMILES,ERAP1 inh,E-selectin induc,DENV2 CPE,CFTR F508del cor,FGF22 binding
COc1ccc(Cc2nnc(NC(=O)c3ccc(F)cc3)s2)cc1OC,-1.7,.,3.5,8.6*,0.0
COc1ccc(NC(=O)Nc2ccc3c(c2)C(=O)N([C@@H](C)CO)C[C@@H](C)[C@@H](CN(C)S(=O)(=O)c2ccc(F)cc2)O3)cc1,.,37.4*,-7.1,0.3,-0.1
O=C(N/N=C/c1c[nH]c2ccc(Br)cc12)c1ccncc1,.,2.3,.,.,.
CN(C)CC(=O)N[C@H]1C=C[C@@H](CC(=O)NCCN2CCCCC2)O[C@@H]1CO,-1.1,0.0,58.6*,2.1,0.2
COc1ccccc1-c1cn(CC[C@@H]2CC[C@H](NS(=O)(=O)c3ccccc3C)[C@H](CO)O2)nn1,-3.2,-0.1,-4.4,2.4,0.1
COc1ccccc1NC(=O)N[C@@H]1C=C[C@H](CC(=O)N[C@@H](C)c2ccccc2)O[C@@H]1CO,-0.5,-0.2,-3.4,-0.5,.
CCOc1ccccc1OCC(=O)NC1CCSc2ccccc21 (stereo unspecified),-0.2,0.0,?,-0.9,-0.2
CCC(=O)N(C)C[C@@H]1Oc2ncc(C#CC(C)C)cc2C(=O)N([C@H](C)CO)C[C@@H]1C,.,0.0,?,1.7,0.5
O=C(CSc1nc2[nH]ncc2c(=O)[nH]1)Nc1ccc(Cl)cc1,-1.5,.,8.7,1.8,-0.1
COc1ccccc1C(=O)N1C[C@@H]2[C@H](c3ccccc31)[C@@H](CO)N2C(=O)C1CCCCC1,-1.7,-0.1,-11.3,-4.3,0.0
C[C@@H]1CNC(=O)c2c(C(=O)NCC(=O)OC(C)(C)C)ncn21,0.8,-0.1,11.5,0.4,43.0*
COC(=O)c1cc(NC(=O)c2cccs2)ccc1N1CCOCC1,-0.6,0.0,?,1.6,43.3*
CC1NC(=S)N(C2CCCCC2)C1=O (stereo unspecified),-0.8,1.5,11.2,-1.6,43.2*
